The EternaBench riboswitch data

System: MS2 coat protein
Test: apparent Kd, MS2 coat protein; higher = weaker binding; RNA-MaP array
Procedure, shortened: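 For each design, the apparent Kd is the median of binding-curve fits across its clusters. Designs measured on fewer than 10 clusters were dropped. The RNAs were transcribed from sequenced DNA templates on an Illumina sequencing chip and incubated at room temperature, with or without input ligand, with fluorescently labeled MS2 coat protein at 1.5 nM to 3 μM.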

[1] = designed as: OFF switch for flavin mononucleotide, no ligand
[2] = ligand present: flavin mononucleotide, designed as: OFF switch for flavin mononucleotide
[3] = designed as: ON switch for flavin mononucleotide, no ligand
[4] = ligand present: flavin mononucleotide, designed as: ON switch for flavin mononucleotide

| Sequence | apparent Kd [1] [nM] | apparent Kd [2] [nM] | apparent Kd [3] [nM] | apparent Kd [4] [nM] | other results |
| --- | --- | --- | --- | --- | --- |
| UCGGUAUAUACAGGAUAUGGUCAAUACAUGAGGAUCACCCAUGUUAGAGCGGCAAAUAGGAUCUUCCAGAAGGGUACUUGCUUA | 14.8 | 11.5 | – | – | – |
| GACAGGACGACAUGAGGAUCACCCAUGUGUUAGCGUGGAUAGCAGGAUAUAUUAUUUAGACUCGGAUAGAAGGGCUCGGACCUA | 18.3 | 14.5 | – | – | – |
| UUGUGUUCUUAGGAUAUACAACUUACCAUCAGAGUAGAAGGAAGGACAUGAGGAUCACCCAUGUGGGCUAGCAG | 154 | 21.7 | – | – | – |
| CGGGUGUAGACAGGAUAUGCAAAUAAAGGUGAAGCAGAAGGGUCACAUGAGGAUCACCCAUGUCACUAAAUUGGCGGUAUAAGA | 39 | 159 | – | – | – |
| UGAGUGAAGGAGAAGGGUCUUCAGGAAAUACGGAAAUAACAUGAGGAUCACCCAUGUUCAAGCAGACAGGAUAUCCAAUGUUGG | – | – | 18.8 | 14.6 | – |
| CAAUGACCCAAGGAUAUCUGCAGACGCGAGCCCAGAGAAGGUGGGACAUGAGGAUCACCCAUGUUCUCGUGUGA | 37 | 73.1 | – | – | – |
| CCGUACCCGGAGAAGGAAGUCGUUGGAUGGCCAACAUGAGGAUCACCCAUGUGAUUUCAACUUACUUAGGAUAUCCAAAAUGAG | – | – | 58.4 | 24.1 | – |
| UUGAAGAAUCACAUGAGGAUCACCCAUGUCAGGGUGAGUUUUGAGGAUAUACCGCCCAGGACUCGGUAGAAGGCAAGAAAUUAA | 553 | 562 | – | – | – |
| GGAAAGUCUGAGAAGGGAUGAAGACAUGAGGAUCACCCAUGUGAAGGCCACUGGCUCCACAAGUAUCAGGAUAUCAGCAUAGCG | – | – | 36.3 | 20.6 | – |
| UCUUCCCGCUUAGGAUAUCUUGCUAAUUUGUGUAGAGAAGGAAGUGUAAACAUGAGGAUCACCCAUGUGGCCUCCAGAUAAAGC | 12.1 | 14.9 | – | – | – |
| UAGCGGACUGUGAGGAUAUAGCAAAUUCAACAAUUCUAGAAGGCACAUGAGGAUCACCCAUGUAGAGUGAUUAA | 38.5 | 70.7 | – | – | – |
| AAUGGGUGAGAUCGUUUCAACAUGAGGAUCACCCAUGUUGACAGAAGGAGGUCUAAAUAGCUACCCUAGGAUAUGUCCAUGCGA | 19.9 | 31.9 | – | – | – |
| GCUUGCUCAGAGGAUAUAGUUUCAACCACUCUACUAGAAGGCUGUACAUGAGGAUCACCCAUGUCCUUAAUCUC | 22.6 | 23.7 | – | – | – |
| CCGCUUGCAGGAUAUACAUGAGGAUCACCCAUGUUAAGAGAACAGUAACAAAGCAUUUGUAGAAGGGCAAUACG | 9.81 | 9.19 | – | – | – |
| GCAACAUGUUCAGGAUAUACGCUACAAACUCGUGUAGAAGGGAAGGAUACAAUUACAUGAGGAUCACCCAUGUGUUAUCCGAUU | – | – | 23.7 | 20.8 | – |
| GGAAUGUGAGGAUAUAGGUGACCAAUACAAAACACAAAGAUCUAGAAGGCACAUGAGGAUCACCCAUGUAUACG | 19.9 | 17.9 | – | – | – |
| GCGACAUGAGGAUCACCCAUGUGCCUCGUGUUAUUCUCUUUAAGAAGGAACGGGUAGCUCUAUUGUUAGGAUAUUAAUGGAAUU | 689 | 724 | – | – | – |
| AAAUACAUGAGGAUCACCCAUGUCAAUAAUCGAGGACCGGUACGGCCGCCACUCGAUCGGCCAAGAAAAUGAAAGAUGAUCUCUA | – | – | – | – | apparent Kd (designed as: ON switch for tryptophan, no ligand): 26.9 nM; apparent Kd (ligand present: tryptophan, designed as: ON switch for tryptophan): 30.7 nM |
| UCGUCAUUGAACAGCACAUGAGGAUCACCCAUGUUUAGAUCUAGAAGGCCUUUCUCGAAGACCCAGGAGGAUAUAGUGAAGUGG | 21.8 | 18.7 | – | – | – |
| UAUUUGUUGAAGAAGGAGCGUACAUGAGGAUCACCCAUGUCCAACGUCUACGCGGGUUAUGUUAGCUAGGAUAUUCCGAAAUGG | 28.3 | 22.1 | – | – | – |
| GGCGUCCAAUUGCAGGAUAUCGGCCGAACAACAUGAGGAUCACCCAUGUCUUGCCACAAUCAUGCCGAGAAGGGCAGAAGAACGUG | – | – | 21 | 10.1 | – |
| CAAACAUUAUCAGGAUAUGUGCAAGAUCCGACAUGAGGAUCACCCAUGUUGCGGCAUCUCGGUUGACAGAAGGGAUCAUCGCCU | – | – | 11.2 | 10.1 | – |
| UAAAUACAUGAGGAUCACCCAUGUUUGGAUACCAGAUAUGACAUUAUCCCUUGGCAGCCAUUCGUUCCAAAUGCUAUUGUGAAGG | – | – | – | – | apparent Kd (designed as: ON switch for theophylline, no ligand): 22.5 nM; apparent Kd (ligand present: theophylline, designed as: ON switch for theophylline): 31 nM |
| CGCGGAACAUGAGGAUCACCCAUGUUAUGUAACAGCAAACUAAGAAGGCGUUAUAUAAGUAUGGACGAGGAUAUUAGCUUGAGU | – | – | 24.3 | 8.8 | – |
| GCACGGCUAGAGAAGGGAAGGUGGAAGAGAUGUGAGGGACAUGAGGAUCACCCAUGUCUUACGAUUCAGGAUAUCUGAGAGGCU | 10.2 | 10.3 | – | – | – |
| AAAUUCGGGAUCUAGGAUAUGUGCGUUUACACAUGAGGAUCACCCAUGUCUCACAGCCGUUUACCACAGAAGGAGAAACGACCUUA | – | – | 31.1 | 23.9 | – |
